We go through one molecule from ChEMBL document CHEMBL4251664, “Biocompatible Boron-Containing Prodrugs of Belinostat for the Potential Treatment of Solid Tumors” (ACS Med Chem Lett, 2018).

Active and inactive are the calls of the source. No cut-off for these calls is given here.

For orientation: IC50 means the midpoint of a concentration-inhibition curve. One may read the EC50 as the midpoint of the concentration-response curve. Higher therefore signals weaker potency.

For series [1], the system named is HeLa. The experiment in a line: Antiproliferative activity against human HeLa cells after 72 hrs by resazurin dye based fluorescence assay. It is filed as functional, cell-based. (Alamar Blue is a resazurin reagent that responds to reducing activity.)
Series [2] relates to MCF7. The experiment in a line: Antiproliferative activity against human MCF7 cells after 72 hrs by resazurin dye based fluorescence assay. It is filed as functional, cell-based. The note with it: MCF7, 72 h.
For series [3], the system named is NCI-H460. The experiment in a line: Antiproliferative activity against human NCI-H460 cells after 72 hrs by resazurin dye based fluorescence assay. It is filed as functional, cell-based. The note with it: NCI-H460, 72 h.
Series [4] relates to MDA-MB-231. The experiment in a line: Prodrug conversion in human MDA-MB-231 cells assessed as belinostat level after 5 days by UHPLC-MS/MS analysis. It is filed as ADME, cell-based. The note with it: mda-mb-231, 120 h. The procedure, abridged:
(§1)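 MDA-MB-231 or HeLa cells were incubated with the pinacol boronate prodrug, and culture medium was sampled daily from day 1 to day 6. The prodrug, boronic acid forms and belinostat were separated, identified and quantified by HPLC coupled to an Orbitrap mass spectrometer. Results are in ng/mL as mean ± SEM of triplicate experiments.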

Series [5] has as its system MDA-MB-231. Kind of series: Prodrug conversion in human MDA-MB-231 cells assessed as (E)-4-((3-(3-(N-phenylsulfamoyl)phenyl)acrylamidooxy)methyl)phenylboronic acid level after 1 day by UHPLC-MS/MS analysis. It counts as ADME, cell-based. The conditions noted are these: mda-mb-231, 24 h. The procedure, abridged:
as §1

For series [6], the system named is MDA-MB-231. The experiment in a line: Prodrug conversion in human MDA-MB-231 cells assessed as (E)-4-((3-(3-(N-phenylsulfamoyl)phenyl)acrylamidooxy)methyl)phenylboronic acid level after 2 days by UHPLC-MS/MS analysis. It counts as ADME, cell-based. The note with it: mda-mb-231, 48 h. The procedure, abridged:
as §1

In series [7] the test system is MDA-MB-231. Kind of series: Prodrug conversion in human MDA-MB-231 cells assessed as (E)-4-((3-(3-(N-phenylsulfamoyl)phenyl)acrylamidooxy)methyl)phenylboronic acid level after 3 days by UHPLC-MS/MS analysis. It is filed as ADME, cell-based. The note with it: mda-mb-231, 72 h. The method in brief:
as §1

Series [8] relates to MDA-MB-231. Kind of series: Prodrug conversion in human MDA-MB-231 cells assessed as (E)-4-((3-(3-(N-phenylsulfamoyl)phenyl)acrylamidooxy)methyl)phenylboronic acid level after 4 days by UHPLC-MS/MS analysis. It is filed as ADME, cell-based. The conditions noted are these: mda-mb-231, 96 h. The method in brief:
as §1

Series [9] has as its system MDA-MB-231. The experiment in a line: Prodrug conversion in human MDA-MB-231 cells assessed as (E)-4-((3-(3-(N-phenylsulfamoyl)phenyl)acrylamidooxy)methyl)phenylboronic acid level after 5 days by UHPLC-MS/MS analysis. It counts as ADME, cell-based. The conditions noted are these: mda-mb-231, 120 h. The method in brief: as §1
For series [10], the system named is HeLa. Kind of series: Prodrug conversion in human HeLa cells assessed as belinostat level after 1 day by UHPLC-MS/MS analysis. It counts as ADME, cell-based. The conditions noted are these: 24 h. The method in brief:
as §1

The test system of series [11] is HeLa. The experiment in a line: Prodrug conversion in human HeLa cells assessed as belinostat level after 2 days by UHPLC-MS/MS analysis. It counts as ADME, cell-based. The conditions noted are these: 48 h. The method in brief: as §1
The test system of series [12] is HeLa. Kind of series: Prodrug conversion in human HeLa cells assessed as belinostat level after 3 days by UHPLC-MS/MS analysis. It is filed as ADME, cell-based. The note with it: 72 h. The procedure, abridged: as §1
Series [13] has as its system HeLa. Kind of series: Prodrug conversion in human HeLa cells assessed as belinostat level after 6 days by UHPLC-MS/MS analysis. It counts as ADME, cell-based. The conditions noted are these: 144 h. The method in brief: as §1
The test system of series [14] is HeLa. The experiment in a line: Prodrug conversion in human HeLa cells assessed as (E)-4-((3-(3-(N-phenylsulfamoyl)phenyl)acrylamidooxy)methyl)phenylboronic acid level after 2 days by UHPLC-MS/MS analysis. It counts as ADME, cell-based. The conditions noted are these: 48 h. The method in brief:
as §1

The target of series [15] is T1, Protein deacetylase HDAC6 (Homo sapiens, UniProt Q9UBN7).
T1 sequence (Q9UBN7 whole entry): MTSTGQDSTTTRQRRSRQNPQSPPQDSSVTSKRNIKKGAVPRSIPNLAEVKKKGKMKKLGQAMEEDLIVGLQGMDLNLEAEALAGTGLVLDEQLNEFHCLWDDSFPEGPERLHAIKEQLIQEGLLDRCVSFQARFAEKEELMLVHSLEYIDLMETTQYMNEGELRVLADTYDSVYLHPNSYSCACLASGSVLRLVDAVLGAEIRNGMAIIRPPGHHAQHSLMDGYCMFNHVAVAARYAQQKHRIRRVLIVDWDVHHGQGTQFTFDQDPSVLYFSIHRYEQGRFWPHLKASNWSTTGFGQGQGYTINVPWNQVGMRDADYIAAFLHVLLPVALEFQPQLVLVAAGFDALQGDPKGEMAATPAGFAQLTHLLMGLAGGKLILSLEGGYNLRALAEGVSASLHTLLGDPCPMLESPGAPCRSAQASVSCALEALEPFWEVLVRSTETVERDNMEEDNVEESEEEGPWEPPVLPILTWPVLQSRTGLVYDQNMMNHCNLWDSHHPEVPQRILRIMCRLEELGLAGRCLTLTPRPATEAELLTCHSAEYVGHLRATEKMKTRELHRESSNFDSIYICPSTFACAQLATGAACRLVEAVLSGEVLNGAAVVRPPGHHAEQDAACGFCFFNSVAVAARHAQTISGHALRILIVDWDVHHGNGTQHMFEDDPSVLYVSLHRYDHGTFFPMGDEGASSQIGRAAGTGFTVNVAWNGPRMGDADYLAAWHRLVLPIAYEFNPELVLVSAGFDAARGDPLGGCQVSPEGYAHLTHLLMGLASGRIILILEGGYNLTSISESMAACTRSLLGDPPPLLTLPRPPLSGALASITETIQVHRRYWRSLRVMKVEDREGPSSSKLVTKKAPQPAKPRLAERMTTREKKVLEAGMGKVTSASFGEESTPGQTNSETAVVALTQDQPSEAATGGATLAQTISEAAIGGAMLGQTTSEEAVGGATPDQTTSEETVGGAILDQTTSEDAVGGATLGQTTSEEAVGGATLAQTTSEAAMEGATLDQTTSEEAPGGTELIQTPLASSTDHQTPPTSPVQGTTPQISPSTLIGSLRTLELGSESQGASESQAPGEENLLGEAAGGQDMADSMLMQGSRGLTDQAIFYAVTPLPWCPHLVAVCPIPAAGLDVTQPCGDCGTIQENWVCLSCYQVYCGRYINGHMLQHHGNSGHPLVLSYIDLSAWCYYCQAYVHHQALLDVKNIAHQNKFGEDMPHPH
Kind of series: Inhibition of human HDAC6 using RHKK(Ac)AMC as substrate.

Series [16] has as its system MCF7. Kind of series: Antitumor activity against human MCF7 cells implanted in ovariectomized nu/nu mouse assessed as tumor remission at 10 mg/kg, sc administered once daily for 22 days measured at 1 day interval for 3 weeks during compound dosing. It is filed as functional, organism-based.

In the case of `CC1(C)OB(c2ccc(CONC(=O)/C=C/c3cccc(S(=O)(=O)Nc4ccccc4)c3)cc2)OC1(C)C`, the IC50 in [1] came to 0.273 µM; in series [2] it was 1.46 µM; in series [3] it was 0.43 µM. Moreover, the Drug metabolism in series [4] amounted to 28.5 ng/mL; in series [5], 331.8 ng/mL; in [6], 268.5 ng/mL; in [7], 246.9 ng/mL; in series [8], 171.8 ng/mL; in series [9], 145.8 ng/mL. In addition, the Drug metabolism in [10] is 8.4 ng/mL; in series [11], 6.6 ng/mL; in series [12], 13.4 ng/mL; in series [13], 3.8 ng/mL; in series [14] it was 147.4 ng/mL. For the same molecule, a half-maximal response in [15] (EC50) required 20.2 µM. Further, the outcome in series [16] was Active.
